Many of the other results were omitted from the sample, so hits are more common in it than they were.
PDI inh: blocks human protein disulfide isomerase activity. P07237. PDI insulin aggregation turbidity, A650, 90 min. inhibition, % at 10 µM. 0.052% of 350,000 active. AID 588391;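 active means mean inhibition across replicates of 30% or more, whatever share of single replicates reach that level; inconclusive means mean inhibition below 30% while every single replicate reaches 30%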
FGF22 binding: binders of recombinant human FGF22 by thermal shift | 1.5% of 340,000 active | activity (Tm shift, normalised), % at 9.99 µM | SYPRO orange fluorescence; percent of sucrose octasulfate shift, DMSO zero;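 active means mean Tm shift, scaled 0 neutral to 100 positive control, at about 1.3% or above, every replicate too, limit read from the data; inconclusive means no clear call, values can overlap the other calls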
Target sequence (Q9HCT0 whole entry, looked up): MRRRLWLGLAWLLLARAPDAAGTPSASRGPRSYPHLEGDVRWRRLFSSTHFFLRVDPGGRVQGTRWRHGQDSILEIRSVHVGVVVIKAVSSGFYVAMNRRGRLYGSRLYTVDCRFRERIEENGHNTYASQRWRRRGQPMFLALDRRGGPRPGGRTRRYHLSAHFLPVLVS
ERp5 block: ERp5 (human) disulfide isomerase inhibition; AID 651711; ERp5 insulin aggregation, absorbance 650 nm, 90 min; 0.05% of 350,000 active; inhibition, % at 9.99 µM; Q15084;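 active means mean replicate inhibition above about 25%, with every replicate also reaching it, limit read from the data, passing the limit was not always enough; inconclusive means only one of those two criteria met; inactive means neither criterion met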
Target sequence (Q15084 whole entry, looked up): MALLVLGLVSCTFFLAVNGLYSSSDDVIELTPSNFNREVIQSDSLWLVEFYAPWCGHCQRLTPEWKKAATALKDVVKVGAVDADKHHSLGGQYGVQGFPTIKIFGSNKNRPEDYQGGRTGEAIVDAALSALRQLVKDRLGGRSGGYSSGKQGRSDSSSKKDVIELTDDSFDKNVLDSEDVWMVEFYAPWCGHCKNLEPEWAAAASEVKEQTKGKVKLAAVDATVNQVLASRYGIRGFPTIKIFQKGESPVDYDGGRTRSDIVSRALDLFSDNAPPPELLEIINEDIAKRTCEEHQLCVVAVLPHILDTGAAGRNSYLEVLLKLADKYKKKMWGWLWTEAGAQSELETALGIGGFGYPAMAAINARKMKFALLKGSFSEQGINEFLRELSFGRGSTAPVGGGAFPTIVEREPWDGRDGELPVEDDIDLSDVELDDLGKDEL
ERAP1 inh: blocks human ERAP1 aminopeptidase activity; Q9NZ08; 0.15% of 340,000 active; recombinant ERAP1, Leu-AMC fluorescence, 60 min; AID 652197; inhibition, % at 10.7 µM;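 active means mean replicate inhibition of at least 30%, or all replicates individually reaching that 30% level; inactive means mean below 30% and not every replicate reaching it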
S100A4 inh HTS: inhibitors of human S100A4 binding to myosin IIA peptide; 0.14% of 360,000 active; S100A4/TAMRA-MyoIIA peptide fluorescence polarization; P26447; inhibition, % at 10.7 µM;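 active means mean inhibition of at least 70% across replicates, with every replicate also reaching that level; inconclusive means mean inhibition reaches 70% but some replicates fall short; inactive means mean inhibition below 70%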
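incubation = readout 5 min after mixing, signal stable up to 60 min | system = S100A4 monomer protein | buffer or medium = HEPES pH 7.2 with CaCl2, KCl, NaCl, DTT, Triton | benchmarks = neutral control DMSO, positive control TFP | also added = fluorescent myosin IIA peptide, 5 nM | compound dosing = one concentration per compound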
Each line names hits and unclear results; the compound was inactive in the other large screens; ! = not confirmed by another sample.

Cc1nc(CSc2ccc(Cl)cc2)cs1	none
O=C(Cc1ccc([N+](=O)[O-])cc1)NCc1ccccn1	FGF22 binding 43
COc1ccc(/C=C2\C(=O)NCC(=O)N2C)cc1	ERAP1 inh 86
O=C(N/C(=C/c1cccs1)C(=O)N1CCOCC1)c1ccccc1	FGF22 binding 44
C/C(=N/NC(=O)CSc1nc2ccccc2n1C)c1ccncc1	FGF22 binding 43
COc1ccc(C(=O)COC(=O)c2cc(C)no2)c(OC)c1	none
C[C@]12CC[C@H](OC(=O)CCC(=O)O)CC1=CCC1C2CC[C@@]2(C)C1CC[C@@H]2N (some centres not stated)	FGF22 binding 43.5
O=C1c2ccccc2C(=O)N1CCN1CCOCC1	none (no result: PDI inh, ERAP1 inh)
O=C(Cn1cc(COc2c(F)c(F)c(Br)c(F)c2F)nn1)c1ccc(O)cc1	FGF22 binding 1.8
CCC1=NN2C(=N)/C(=C\c3cccn3-c3ccc(C)c(C)c3)C(=O)N=C2S1	none
O=C(NCC1COc2ccccc2O1)c1cccc(S(=O)(=O)N2CCN(c3ccccc3)CC2)c1 (configuration not stated)	none
O=C(NCCc1ccccc1)c1ccc(S(=O)(=O)N2CCCCC2)cc1	none
C[C@@H]1CN([C@@H](C)CO)C(=O)c2cc(NS(=O)(=O)c3ccc(Cl)cc3)ccc2O[C@@H](C)CCCCO[C@H]1CN(C)S(=O)(=O)c1cn(C)cn1	FGF22 binding 1.4 (no result: PDI inh)
COc1ccc(CN2C(=O)C(CC(=O)NCCCN(C)C)CC(C(=O)N(C(C)C)C(C)C)=C2C)cc1 (configuration not stated)	none (no result: ERAP1 inh)
c1ccc(-c2cc3c(N4CCN(c5ccccc5)CC4)ncnc3s2)cc1	none
CCN(CC)CCN(CC(=O)N(C1CCCCC1)C1CCCCC1)C(=O)c1cccnc1	FGF22 binding 44
CC(C)c1ccc(/C=N/NC(=O)c2cccc(S(=O)(=O)N3CCOCC3)c2)cc1	FGF22 binding 44
C[C@@H]1CN([C@H](C)CO)C(=O)c2cc(NC(=O)Nc3cccc4ccccc34)ccc2O[C@@H](C)CCCCO[C@H]1CN(C)C(=O)C1CCCCC1	none (no result: PDI inh)
C=C1c2cccc(O)c2C(O)=C2C(=O)[C@]3(O)C(O)=C(C(N)=O)C(=O)[C@@H](N(C)C)[C@@H]3[C@@H](O)[C@H]12	ERAP1 inh 35 (no result: PDI inh)
O=C(O)c1ccc(Cn2c(SCc3cc(=O)n4cc(Br)ccc4n3)nc3ccsc3c2=O)cc1	FGF22 binding 43 (no result: PDI inh)
CC(C)(C)NCC(O)COc1ccc(Br)cc1 (configuration not stated)	FGF22 binding 44
CSc1ncc(C(C)=O)c(C)n1	FGF22 binding 2.5
O=C(CSc1nc2ccccc2c(=O)n1-c1ccccc1F)NC1CC1	none
CCOC(=O)c1c(C)[nH]c(C(=O)CN2C(=O)NC(C)(CC(C)C)C2=O)c1C (configuration not stated)	FGF22 binding 44
COc1ccc(N=c2oc3c(OC)cccc3cc2C(=O)NCc2ccco2)c(OC)c1	none (no result: FGF22 binding, ERp5 block, ERAP1 inh, S100A4 inh HTS)
CSc1ccc(S(=O)(=O)Nc2ccc(OCC(=O)N3CCOCC3)cc2)cc1	FGF22 binding 43
COc1ccc(CN2CCN(CCC(C)C)C(CCO)C2)cc1Cn1cccn1 (configuration not stated)	none
C[C@H]1c2cccc(O)c2C(O)=C2C(=O)C3(O)C(O)=C(C(N)=O)C(=O)[C@@H](N(C)C)[C@@H]3[C@@H](O)[C@@H]21 (some centres not stated)	none
CCOC(=O)c1ccc2[nH]c3ccccc3c2c1	none (no result: PDI inh)
C[C@@H]1CCCCO[C@H](CN(C)S(=O)(=O)c2ccc(Cl)cc2)[C@H](C)CN([C@H](C)CO)C(=O)c2cc(NS(=O)(=O)c3ccc(Cl)cc3)ccc2O1	FGF22 binding 30 (no result: PDI inh, ERp5 block, ERAP1 inh, S100A4 inh HTS)
COc1cccc(-c2ccc3n(c2=O)C[C@H]2[C@H](CO)[C@@H](C(=O)N4CCCCC4)N[C@@H]32)c1	none (no result: PDI inh)
COC(=O)c1ccc(COc2ccccc2/C=C(\C#N)C(=O)Nc2c(C)cc(C)cc2C)cc1	none
COc1cccc(C(=O)Nc2cc(S(=O)(=O)N3CCCCC3)ccc2OC)c1	FGF22 binding 43
COc1ccccc1N1C(=O)c2ccccc2NC1C(OC)OC (configuration not stated)	none (no result: FGF22 binding, ERp5 block, ERAP1 inh, S100A4 inh HTS)
CCOC(=O)c1c(NC(=O)COc2ccccc2F)sc2c1CC(C)(C)NC2(C)C	FGF22 binding 18
Oc1[nH]c2ccc(Br)cc2c1N=Nc1ccc(C(F)(F)F)cn1	FGF22 binding 44
O=C(CCCCCn1c(=S)[nH]c2cc3c(cc2c1=O)OCO3)NCCc1ccccc1	none
COc1ccc(/C=C/C(=O)O)cc1S(=O)(=O)NC1CCS(=O)(=O)C1 (configuration not stated)	FGF22 binding 44
COc1ccc(-c2nn(-c3ccccc3)cc2CO)cc1	none (no result: FGF22 binding, ERp5 block, ERAP1 inh, S100A4 inh HTS)
CC(=O)N(Cc1c(C#N)c2ccccc2n1C)c1ccccc1	none (no result: FGF22 binding, ERp5 block, ERAP1 inh, S100A4 inh HTS)
CC(=O)N1[C@H](C(=O)N[C@H](C)c2ccccc2)[C@@H](CO)[C@@H]2Cn3c(cccc3=O)[C@@H]21	S100A4 inh HTS 110 (no result: PDI inh)
CN(CC(=O)Nc1c(Cl)cccc1Cl)CC(=O)N(C)C1(C#N)CCCCC1	FGF22 binding 43
CS(=O)(=O)c1ccc2nc(NC(=O)CCN3C(=O)c4ccccc4C3=O)sc2c1	FGF22 binding 43.0
CCNS(=O)(=O)c1ccc(NC(=S)NCC2CCCO2)cc1 (configuration not stated)	FGF22 binding 43
Cc1ccc(CN2CCNC(=O)C2CC(=O)N(Cc2c(C)nn(C)c2C)C2CC2)o1 (configuration not stated)	none
CCCCCCCCCCOC(=O)C[N+](C)(C)C/C=C(/C)Cl	ERAP1 inh 36
Cc1ccc(C(=O)Nc2ccc(NC(=O)c3cccs3)cc2)cc1[N+](=O)[O-]	none
CNC[C@H]1Oc2ccc(NC(=O)Nc3cccc4ccccc34)cc2C(=O)N([C@@H](C)CO)C[C@@H]1C	none (no result: PDI inh)
CC(=O)Nc1ccc(C(=O)OCc2ccc(F)cc2)cc1	FGF22 binding 43.2
C=CCC1c2cccc(C(=O)O)c2C(=O)N1c1cccc(C)c1 (configuration not stated)	none
Cc1cc(Br)cc(C)c1OCCCCN(C)C	none (no result: FGF22 binding, ERp5 block, ERAP1 inh, S100A4 inh HTS)
O=C(Nc1ccccc1N1CCCC1)c1cc(Cl)ccc1Cl	PDI inh inconclusive, FGF22 binding 45
O=C(O)C1CCC(Cn2c(SCc3cc(=O)n4cc(Br)ccc4n3)nc3ccsc3c2=O)CC1 (configuration not stated)	none
O=C(c1ccc2c(c1)OCO2)N1C[C@@H]2[C@H](c3ccccc31)[C@H](CO)N2Cc1ccccc1Cl	none (no result: PDI inh)
CC(=O)c1ccc(NC(=S)Nc2ccc(Br)c(Cl)c2)cc1	FGF22 binding 1.4
NNC(=S)NCc1cccnc1	none (no result: FGF22 binding, ERp5 block, ERAP1 inh, S100A4 inh HTS)
O=S(=O)(NC(CO)Cc1ccccc1)c1ccc(Br)cc1F (configuration not stated)	FGF22 binding 43
O=C(OCc1cccc([N+](=O)[O-])c1)c1cccnc1	FGF22 binding 43.1
N/C(=N\OC(=O)c1cc(Br)ccc1Cl)c1ccccn1	FGF22 binding 43
O=C(CN(CC1CCCO1)C(=O)CNS(=O)(=O)c1ccccc1)NCc1ccco1 (configuration not stated)	FGF22 binding 43
CCN(CC)c1ccc(N=C2C=CC(=O)C=C2NC(C)=O)cc1	S100A4 inh HTS 127

High-throughput results as filed in PubChem.
